Assay results taken from ChEMBL document CHEMBL5149991 (J Med Chem, 2021).

What was measured:
[1] = target: Histamine H1 receptor (Homo sapiens, UniProt P35367)
[2] = target: Histamine H4 receptor (Homo sapiens, UniProt Q9H3N8)
[3] = target: T1, D(3) dopamine receptor (Homo sapiens, UniProt P35462); test: Displacement of [3H]N-methylspiperone from human D3 receptor stably expressed in HEK293T cells co-expressing luciferase and CEK incubated for 140 mins by radioligand competition binding based assay; assay type: cell-based
[4] = target: T1, D(3) dopamine receptor; test: Agonist activity at human D3 receptor stably expressed in HEK293T cells co-expressing ElucN-betaarr2 hD3R-ElucC by beta-arrestin2 recruitment assay; assay type: functional, cell-based
[5] = target: T2, Histamine H3 receptor (Homo sapiens, UniProt Q9Y5N1); test: Displacement of [3H]UR-PI294 from human histamine H3 receptor stably expressed in baculovirus infected Sf9 cell membrane co-expressing G-alphai2 and G-beta1gamma2 incubated for 60 mins by scintillation counting analysis; assay type: cell membranes
Procedure, shortened: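 hH3R + Gαi2 + Gβ1γ2 expressed in Sf9 membranes. […] Mean ± SEM from N independent experiments in triplicate.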

[6] = target: T3, D(2) dopamine receptor (Homo sapiens, UniProt P14416); test: Displacement of [3H]N-methylspiperone from human D2 long receptor stably expressed in HEK293T cells co-expressing luciferase and CEK incubated for 140 mins by radioligand competition binding based assay; assay type: cell-based
[7] = target: T2, Histamine H3 receptor
[8] = target: T4, Histamine H2 receptor (Homo sapiens, UniProt P25021); test: Displacement of [3H]UR-DE257 from human histamine H2 receptor stably expressed in baculovirus infected Sf9 cell membrane co-expressing RG-Salpha S incubated for 60 mins by scintillation counting analysis; assay type: cell membranes
[9] = target: T4, Histamine H2 receptor; test: Agonist activity at human histamine H2 receptor stably expressed in HEK293T cells co-expressing ARRB2 incubated for 60 mins by beta-arrestin2 recruitment assay; assay type: functional, cell-based
[10] = target: T3, D(2) dopamine receptor; assay type: functional, cell-based, HEK293T
[11] = target: T4, Histamine H2 receptor; test: Agonist activity at human histamine H2 receptor stably expressed in HEK293T cells co-expressing NlucN-mGs/hH2R-NlucC assessed as induction of mini-Gs protein recruitment using furimazine as substrate measured for 45 mins by luminescence assay
[12] = target: T5, Histamine H2 receptor (Cavia porcellus, UniProt P47747); test: Agonist activity at guinea pig histamine H2 receptor stably transfected in HEK293T cells co-expressing NlucN-mGs/gpH2R-NlucC by mini-G protein recruitment assay; assay type: functional, cell-based
[13] = target: T5, Histamine H2 receptor; test: Agonist activity at histamine H2 receptor in spontaneous beating guinea pig right atrium assessed as increase in heart beat; assay type: functional, tissue-based, Right cardiac atrium
[14] = target: Histamine H2 receptor (Cavia porcellus) (UniProt P47747); test: Agonist activity at guinea pig histamine H2 receptor stably transfected in HEK293T cells co-expressing NlucN-mGs/gpH2R-NlucC assessed as maximum efficacy at 100 uM by mini-G protein recruitment assay relative to histamine; assay type: functional, cell-based
[15] = target: Histamine H2 receptor (Cavia porcellus) (UniProt P47747); test: Agonist activity at histamine H2 receptor in spontaneous beating guinea pig right atrium assessed as increase in heart beat at 30 uM relative to histamine; assay type: functional, tissue-based; conditions: Right cardiac atrium
[16] = Chemical stability in pH 7.4 buffer measured at 0 to 2 weeks by HPLC analysis; assay type: physicochemical; conditions: time 0-2 weeks
[17] = target: T4, Histamine H2 receptor; test: Agonist activity at human histamine H2 receptor stably expressed in baculovirus infected Sf9 cell membrane co-expressing RG-Salpha S incubated for 90 mins by [35S]GTPgammaS binding based liquid scintillation counting method; assay type: functional, cell membranes

T4 sequence (P25021 whole entry): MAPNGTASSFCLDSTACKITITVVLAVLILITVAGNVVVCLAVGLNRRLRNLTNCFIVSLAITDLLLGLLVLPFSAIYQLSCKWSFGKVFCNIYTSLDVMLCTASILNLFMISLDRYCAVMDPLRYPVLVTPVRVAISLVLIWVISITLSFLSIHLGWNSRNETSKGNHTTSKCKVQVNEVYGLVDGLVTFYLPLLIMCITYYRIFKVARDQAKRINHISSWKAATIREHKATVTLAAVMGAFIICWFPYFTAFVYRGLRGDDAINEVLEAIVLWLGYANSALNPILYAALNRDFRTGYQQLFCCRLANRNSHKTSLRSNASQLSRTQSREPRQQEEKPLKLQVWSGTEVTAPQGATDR
Chain of Histamine H1 receptor (P35367 whole entry): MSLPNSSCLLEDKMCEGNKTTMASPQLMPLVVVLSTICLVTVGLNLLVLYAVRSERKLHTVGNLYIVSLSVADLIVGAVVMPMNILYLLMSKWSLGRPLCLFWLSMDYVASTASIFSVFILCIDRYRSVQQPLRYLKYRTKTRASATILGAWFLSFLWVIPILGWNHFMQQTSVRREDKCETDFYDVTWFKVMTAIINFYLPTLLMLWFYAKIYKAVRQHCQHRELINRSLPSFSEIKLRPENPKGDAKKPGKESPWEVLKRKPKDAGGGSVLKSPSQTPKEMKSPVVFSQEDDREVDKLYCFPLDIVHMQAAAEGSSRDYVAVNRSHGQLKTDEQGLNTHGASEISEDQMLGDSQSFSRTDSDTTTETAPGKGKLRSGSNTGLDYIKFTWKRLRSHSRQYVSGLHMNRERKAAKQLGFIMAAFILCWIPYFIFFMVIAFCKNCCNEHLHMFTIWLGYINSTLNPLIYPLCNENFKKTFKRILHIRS
T5 sequence (P47747 whole entry): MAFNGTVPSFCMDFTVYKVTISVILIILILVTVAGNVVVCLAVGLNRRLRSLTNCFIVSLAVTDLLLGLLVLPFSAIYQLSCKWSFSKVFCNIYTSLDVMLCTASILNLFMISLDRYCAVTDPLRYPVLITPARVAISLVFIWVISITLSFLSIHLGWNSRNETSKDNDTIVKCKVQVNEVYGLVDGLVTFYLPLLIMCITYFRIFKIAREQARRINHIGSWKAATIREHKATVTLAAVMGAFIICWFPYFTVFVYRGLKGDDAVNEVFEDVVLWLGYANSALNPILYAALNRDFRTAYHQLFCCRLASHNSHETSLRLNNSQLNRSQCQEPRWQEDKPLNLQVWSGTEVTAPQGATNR
T2 sequence (Q9Y5N1 whole entry): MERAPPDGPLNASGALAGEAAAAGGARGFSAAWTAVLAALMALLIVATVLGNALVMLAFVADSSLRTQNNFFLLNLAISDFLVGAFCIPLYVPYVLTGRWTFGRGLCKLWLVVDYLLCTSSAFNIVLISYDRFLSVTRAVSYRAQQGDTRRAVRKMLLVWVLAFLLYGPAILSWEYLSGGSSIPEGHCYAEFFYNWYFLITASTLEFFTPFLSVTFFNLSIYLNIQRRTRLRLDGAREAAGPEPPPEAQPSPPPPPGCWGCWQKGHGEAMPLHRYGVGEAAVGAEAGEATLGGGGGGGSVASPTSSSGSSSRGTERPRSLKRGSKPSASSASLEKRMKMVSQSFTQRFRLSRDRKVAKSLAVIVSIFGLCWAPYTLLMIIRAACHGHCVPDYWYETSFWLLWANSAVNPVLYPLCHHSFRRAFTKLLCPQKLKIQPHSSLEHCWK
Chain of Histamine H4 receptor (Q9H3N8 whole entry): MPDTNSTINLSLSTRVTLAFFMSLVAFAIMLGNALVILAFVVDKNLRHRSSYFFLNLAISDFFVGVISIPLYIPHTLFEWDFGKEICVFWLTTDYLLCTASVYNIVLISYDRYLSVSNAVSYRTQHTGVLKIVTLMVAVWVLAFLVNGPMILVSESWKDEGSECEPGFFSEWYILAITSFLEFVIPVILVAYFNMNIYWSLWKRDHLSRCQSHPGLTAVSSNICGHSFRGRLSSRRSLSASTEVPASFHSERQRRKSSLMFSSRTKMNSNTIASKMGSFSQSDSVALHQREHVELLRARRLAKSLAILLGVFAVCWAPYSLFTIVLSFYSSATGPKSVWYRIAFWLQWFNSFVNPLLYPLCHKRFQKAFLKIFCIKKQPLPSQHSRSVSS
T1 sequence (P35462 whole entry): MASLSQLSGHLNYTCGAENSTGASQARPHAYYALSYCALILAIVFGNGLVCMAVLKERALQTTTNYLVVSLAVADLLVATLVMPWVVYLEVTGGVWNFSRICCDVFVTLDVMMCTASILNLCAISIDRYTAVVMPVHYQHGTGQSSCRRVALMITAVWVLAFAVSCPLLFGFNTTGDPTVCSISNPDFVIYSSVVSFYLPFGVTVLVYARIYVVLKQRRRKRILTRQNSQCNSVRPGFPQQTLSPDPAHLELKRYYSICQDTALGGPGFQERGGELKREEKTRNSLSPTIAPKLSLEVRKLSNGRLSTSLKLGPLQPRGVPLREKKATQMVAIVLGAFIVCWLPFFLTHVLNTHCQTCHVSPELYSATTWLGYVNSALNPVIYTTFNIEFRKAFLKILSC
T3 sequence (P14416 whole entry): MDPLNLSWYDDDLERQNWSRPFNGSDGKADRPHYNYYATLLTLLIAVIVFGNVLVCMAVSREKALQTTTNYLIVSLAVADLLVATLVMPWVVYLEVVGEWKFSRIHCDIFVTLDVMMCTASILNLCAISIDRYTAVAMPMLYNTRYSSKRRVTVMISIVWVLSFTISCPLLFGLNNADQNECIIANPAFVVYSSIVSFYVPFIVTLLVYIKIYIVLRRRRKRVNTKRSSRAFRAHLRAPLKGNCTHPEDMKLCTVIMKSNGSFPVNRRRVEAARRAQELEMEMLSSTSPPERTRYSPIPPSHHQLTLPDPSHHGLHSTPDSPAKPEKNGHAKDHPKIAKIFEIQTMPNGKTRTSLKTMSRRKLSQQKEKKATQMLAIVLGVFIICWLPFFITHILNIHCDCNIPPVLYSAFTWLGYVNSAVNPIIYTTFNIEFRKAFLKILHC
Chain of Histamine H2 receptor (Cavia porcellus) (P47747 whole entry): as the sequence (P47747 whole entry) above

SMILES	Kd [1]	Ki [1]	Kd [2]	Ki [2]	Ki [3]	EC50 [4]	Ki [5]	Ki [6]	Kd [7]	Ki [7]	Ki [8]	EC50 [9]	EC50 [10]	EC50 [11]	EC50 [12]	EC50 [13]	Emax [14]	Emax [15]	Stability [16]	EC50 [17]
CC(CCCc1ccccc1)CNC(=O)/N=C(\N)NCCCc1nnc(N)s1 (configuration not stated)	4.5 nM	5130 nM	16 nM	4900 nM	324 nM	468 nM	3980 nM	447 nM												
Cc1nc(N)sc1-c1ccc(N/C(N)=N/C(=O)NCC(C)CCCc2ccccc2)cc1 (configuration not stated)	4.5 nM	7590 nM	16 nM	6030 nM			7940 nM		3 nM	7940 nM	316 nM									
Cc1ccc(CC(C)CNC(=O)/N=C(\N)NCCCc2cnc(N)s2)cc1 (configuration not stated)	4.5 nM	2510 nM	16 nM	4470 nM	229 nM	1050 nM	4790 nM	490 nM			64.6 nM	234 nM	4470 nM	77.6 nM						
CCCCCCNC(=O)/N=C(\N)NCCCc1nnc(N)s1	4.5 nM	5010 nM	16 nM	> 10000 nM	589 nM	813 nM	> 10000 nM	> 10000 nM			5.13 nM	1070 nM	> 10000 nM	6.03 nM	2.29 nM	4.79 nM	96%	106%		
Cc1ccc(CC(C)CNC(=O)/N=C(\N)NCCCc2nnc(N)s2)cc1.O=C(O)C(F)(F)F.O=C(O)C(F)(F)F (configuration not stated)	4.5 nM	1350 nM	16 nM	6920 nM	2040 nM	> 10000 nM	2340 nM	1070 nM							14.8 nM	95.5 nM			Stable	
Cc1ccc(CC(C)CNC(=O)/N=C(\N)Nc2ccc(-c3sc(N)nc3C)cc2)cc1 (configuration not stated)	4.5 nM	1820 nM	16 nM	6310 nM			8320 nM		3 nM	8320 nM	331 nM									
CCCCCCNC(=O)/N=C(\N)NCCCc1nnc(N)o1.O=C(O)C(F)(F)F.O=C(O)C(F)(F)F	4.5 nM	8910 nM	16 nM	> 10000 nM			> 10000 nM				389 nM								Stable	
N/C(=N\C(=O)NCc1ccccc1)NCCCc1cnc(N)s1	4.5 nM	5620 nM	16 nM	> 10000 nM	74.1 nM	67.6 nM	> 10000 nM	4570 nM			26.9 nM	49 nM	3390 nM	4.9 nM						
CCCCCNC(=O)/N=C(\N)NCC1CCc2nc(N)sc2C1.O=C(O)C(F)(F)F.O=C(O)C(F)(F)F (configuration not stated)	4.5 nM	5250 nM	16 nM	5890 nM			6610 nM		3 nM	6610 nM	155 nM								Stable	
N/C(=N\C(=O)NCCCCCCNC(=O)/N=C(\N)NCCCc1nnc(N)s1)NCCCc1nnc(N)s1	4.5 nM	3550 nM	16 nM	> 10000 nM			10000 nM	955 nM			5.25 nM	407 nM	1120 nM	20 nM						34.7 nM
